In test [1] the test system is PBMC. The test is described as follows: Effect on LPS stimulated TNF-alpha release from hPBMCs. It counts as functional, cell-based. Conditions: Homo sapiens. In outline: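 Human peripheral blood mononuclear cells incubated with inhibitor, then stimulated with LPS/IFNγ for 3 h; TNFα in supernatants quantified by ELISA.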
Test [2] deals with Mitogen-activated protein kinase 14 (Mus musculus, UniProt P47811). The experiment in a line: Inhibition of murine Mitogen-activated protein kinase p38 alpha. In outline: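 Phosphorylated His-tagged murine p38α MAP kinase (10 ng/well) assayed with immobilized GST-ATF-2 as substrate.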
In test [3] the test system is Mus musculus. The experiment in a line: Compound was tested for the inhibition of TNF-alpha release after LPS stimulation in mice at a dose of 30 mg/kg, po. It is filed as functional. Put shortly: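 Mice given compound orally at 30 mg/kg; 1 h after dosing, LPS (20 mg/kg) injected iv. One hour later blood collected and TNFα measured by mouse-specific ELISA.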

In general, IC50 refers to the concentration needed to halve the response being measured. One may read the inhibition in vivo as how much of the control response was suppressed. A low value points to little suppression.

Mitogen-activated protein kinase 14, sequence (P47811 whole entry): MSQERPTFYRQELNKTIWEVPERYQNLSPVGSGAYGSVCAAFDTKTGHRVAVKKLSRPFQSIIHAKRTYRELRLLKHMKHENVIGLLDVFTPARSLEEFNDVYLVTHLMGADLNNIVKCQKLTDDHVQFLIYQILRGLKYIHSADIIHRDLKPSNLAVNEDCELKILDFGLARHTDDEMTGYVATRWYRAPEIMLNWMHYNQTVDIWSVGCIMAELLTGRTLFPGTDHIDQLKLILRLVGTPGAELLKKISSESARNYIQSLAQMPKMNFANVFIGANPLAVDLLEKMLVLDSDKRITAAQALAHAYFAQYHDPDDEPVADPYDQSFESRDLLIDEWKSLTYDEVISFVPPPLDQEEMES

As to `O=C1NCc2cc(NS(=O)(=O)c3ccccc3Cl)ccc2N1c1c(Cl)cccc1Cl`, the IC50 in test [1] is 510 nM; in test [2] it was 180 nM. In the same order, the values of `O=C1NCc2cc(Nc3ccc(F)cc3F)ccc2N1c1c(Cl)cccc1Cl` are 290 nM and 380 nM. In the same order, the values of `O=C1NCc2cc(NS(=O)(=O)c3ccc(F)c(Cl)c3)ccc2N1c1c(Cl)cccc1Cl` are 84 nM and 34 nM.

On to `Cc1ccc(S(=O)(=O)Nc2ccc3c(c2)CNC(=O)N3c2c(Cl)cccc2Cl)cc1`, for which the IC50 in test [1] was > 10000 nM; in test [2], 1800 nM.

As to `CN(c1ccc2c(c1)CNC(=O)N2c1c(Cl)cccc1Cl)S(=O)(=O)c1cc(Cl)ccc1Cl`, the IC50 in test [1] was 1200 nM; in test [2], 780 nM.

In the case of `O=C1NCc2cc(Sc3ccc(F)cc3F)ccc2N1c1c(Cl)cccc1Cl`, the values for the IC50 in test [1] and in test [2] were 960 nM and 470 nM, respectively.

As for `O=C(Nc1ccc2c(c1)CNC(=O)N2c1c(Cl)cccc1Cl)c1ccccc1`, the results for the half-inhibitory concentration (IC50) in test [1] and in test [2] were 10000 nM and 8500 nM, respectively. In the same order, the values of `O=C1NCc2cc(NS(=O)(=O)c3ccccc3)ccc2N1c1c(Cl)cccc1Cl` are 140 nM and 53 nM. `O=C1NCc2cc(NS(=O)(=O)c3cc(Cl)ccc3O)ccc2N1c1c(Cl)cccc1Cl` showed an IC50 in test [2] of 570 nM.

Take `O=C1NCc2cc(NCc3ccccc3)ccc2N1c1c(Cl)cccc1Cl`: the IC50 was 1200 nM in test [1] and 150 nM in test [2]. In the same order, the values of `O=C1NCc2cc(NS(=O)(=O)c3cc(Cl)ccc3Cl)ccc2N1c1c(Cl)cccc1Cl` are 390 nM and 100 nM. `O=C1NCc2ccccc2N1c1c(Cl)cccc1Cl` returned an IC50 in test [2] of 11800 nM. On the same count and under the same terms, in the case of `COc1cc2c(-c3ccccc3)nc(=O)n(C(C)C)c2cc1N1CCOCC1` it was 14000 nM.

`Cc1cc(OCCCN2CCOCC2)cc(C)c1N1C(=O)NCc2cc(NS(=O)(=O)c3ccc(F)c(Cl)c3)ccc21` had an inhibition in vivo at 30 mg/kg in test [3] of 42%.

For the origin of these results see ChEMBL document CHEMBL1146826, “A novel Pd-catalyzed cyclization reaction of ureas for the synthesis of dihydroquinazolinone p38 kinase inhibitors” (Bioorg Med Chem Lett, 2004).
